The source made the active and inactive calls. No cut-off for these calls is given here.
Key:
Type in all cases: cell-based
[1] = target: T1, Nuclear factor erythroid 2-related factor 2 (Homo sapiens) (UniProt Q16236); assay: Activation of Nrf2 in human HepG2 cells assessed as increase in HO-1 expression level at 5 uM in presence of 25 uM JNK inhibitor SP600125 for 1 hr prior to compound treatment by Western blot analysis
T1 sequence (whole entry): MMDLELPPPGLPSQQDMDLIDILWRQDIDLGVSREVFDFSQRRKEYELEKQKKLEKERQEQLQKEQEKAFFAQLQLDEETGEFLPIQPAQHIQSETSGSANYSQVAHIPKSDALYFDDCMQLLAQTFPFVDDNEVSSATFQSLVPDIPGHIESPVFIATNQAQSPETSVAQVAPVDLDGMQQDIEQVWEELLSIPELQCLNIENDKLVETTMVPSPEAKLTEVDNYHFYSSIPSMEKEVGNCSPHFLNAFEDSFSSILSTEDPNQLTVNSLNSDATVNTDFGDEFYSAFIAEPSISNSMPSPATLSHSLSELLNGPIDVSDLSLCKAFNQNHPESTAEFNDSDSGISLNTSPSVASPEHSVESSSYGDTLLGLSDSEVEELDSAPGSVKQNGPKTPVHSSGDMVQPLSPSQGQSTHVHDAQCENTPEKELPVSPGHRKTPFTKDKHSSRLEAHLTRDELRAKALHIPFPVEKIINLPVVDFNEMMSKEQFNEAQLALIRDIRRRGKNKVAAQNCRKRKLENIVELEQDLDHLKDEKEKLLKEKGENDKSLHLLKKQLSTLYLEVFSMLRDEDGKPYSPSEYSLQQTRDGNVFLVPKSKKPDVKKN
How it was run: (§1)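 HepG2 cells (2×10^6/well) treated at the indicated concentrations and times. Whole-cell lysates, or nuclear and cytoplasmic fractions, are prepared and quantified by BCA. Samples are run at 40 μg/lane on 12% SDS-PAGE, transferred to nitrocellulose, probed with specific antibodies and HRP secondary (1/5000), and detected by ECL. Where used, LY294002 (15 μM), SP600125 (25 μM) or DTT (400 μM) is added 1 h before compound.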

[2] = target: T1, Nuclear factor erythroid 2-related factor 2 (Homo sapiens); assay: (§2) Activation of Nrf2 in human HepG2 cells assessed as cytoprotection against t-BHP-induced oxidative cell death at 5 uM incubated for 24 hrs followed by compound removal with subsequent incubation with 900 uM of t-BHP for 6 hrs in presence of 100 nM Nrf2 inhibitor TRG for 1 hr prior to compound treatment by MTT assay
How it was run: (§3)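 HepG2 cells (5×10^3/well) seeded and grown 24 h in 1640 medium with 10% FBS at 37 °C and 5% CO2. Compound is added for 24 h, then removed, and cells are challenged with 900 μM t-BHP for 6 h at 37 °C. MTT (0.5 mg/mL) is added for 4 h, formazan dissolved in DMSO, and absorbance read at 570 nm. Where used, inhibitors are added 1 h before compound. Mean ± SD of three independent experiments.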

[3] = target: Kelch-like ECH-associated protein 1 (Homo sapiens) (UniProt Q14145); assay: Induction of keap1-dependent Nrf2 stabilization in human HepG2 cells assessed as upregulation of total Nrf2 level at 5 uM pretreated for 3 hrs followed by coincubation with 5 ug/ml cycloheximide for 24 hrs by Western blot analysis
Sequence of Kelch-like ECH-associated protein 1 (Homo sapiens) (Q14145 whole entry): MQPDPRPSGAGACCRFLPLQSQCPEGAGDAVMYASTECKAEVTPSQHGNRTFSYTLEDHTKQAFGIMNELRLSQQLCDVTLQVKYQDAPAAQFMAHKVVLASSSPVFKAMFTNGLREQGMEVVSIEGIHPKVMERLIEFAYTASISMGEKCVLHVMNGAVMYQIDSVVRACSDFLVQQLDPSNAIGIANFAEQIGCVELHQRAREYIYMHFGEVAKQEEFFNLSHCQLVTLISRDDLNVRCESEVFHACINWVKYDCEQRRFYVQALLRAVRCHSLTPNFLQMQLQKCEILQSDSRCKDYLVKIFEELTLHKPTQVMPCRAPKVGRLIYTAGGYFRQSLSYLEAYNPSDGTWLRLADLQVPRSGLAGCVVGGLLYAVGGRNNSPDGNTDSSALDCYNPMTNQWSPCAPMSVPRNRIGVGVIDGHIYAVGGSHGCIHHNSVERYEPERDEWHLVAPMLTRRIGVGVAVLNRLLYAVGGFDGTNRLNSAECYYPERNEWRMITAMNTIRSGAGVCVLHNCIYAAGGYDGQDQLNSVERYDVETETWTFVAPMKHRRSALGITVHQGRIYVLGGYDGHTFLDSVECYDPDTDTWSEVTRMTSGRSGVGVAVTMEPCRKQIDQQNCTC
How it was run: (§4)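 HepG2 cells pretreated with or without 5 μM compound for 3 h, then given 5 μg/mL cycloheximide for the indicated periods (up to 24 h). Total lysates are immunoblotted for Nrf2. Half-life is obtained by fitting a single-phase decay model.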

[4] = target: T1, Nuclear factor erythroid 2-related factor 2 (Homo sapiens); assay: as §2, with “400 uM DTT” for “100 nM Nrf2 inhibitor TRG”; how it was run: as §3
[5] = target: T1, Nuclear factor erythroid 2-related factor 2 (Homo sapiens); assay: as §2, with “15 uM PI3K/Akt” for “100 nM Nrf2”, “LY294002” for “TRG”; how it was run: as §3
[6] = target: T1, Nuclear factor erythroid 2-related factor 2 (Homo sapiens); assay: as §2, with “3 uM HO-1” for “100 nM Nrf2”, “ZnPP” for “TRG”; how it was run: as §3
[7] = target: T1, Nuclear factor erythroid 2-related factor 2 (Homo sapiens); assay: as §2, with “10 uM GCL” for “100 nM Nrf2”, “BSO” for “TRG”; how it was run: as §3
[8] = target: T1, Nuclear factor erythroid 2-related factor 2 (Homo sapiens); assay: Activation of Nrf2 in human HepG2 cells assessed as increase in HO-1 expression level at 5 uM by Western blot analysis; details: TDE = time-dependent effect; how it was run: as §1
[9] = target: T1, Nuclear factor erythroid 2-related factor 2 (Homo sapiens); assay: Activation of Nrf2 in human HepG2 cells assessed as increase in HO-1 expression level after 3 hrs by Western blot analysis; how it was run: as §1
[10] = target: T1, Nuclear factor erythroid 2-related factor 2 (Homo sapiens); assay: Activation of Nrf2 in human HepG2 cells assessed as increase in GCLM expression level at 5 uM in presence of 25 uM JNK inhibitor SP600125 for 1 hr prior to compound treatment by Western blot analysis; how it was run: as §1
[11] = target: T1, Nuclear factor erythroid 2-related factor 2 (Homo sapiens); assay: Activation of Nrf2 in human HepG2 cells assessed as increase in nuclear Nrf2 expression level after 3 hrs by Western blot analysis; how it was run: as §1
[12] = target: Kelch-like ECH-associated protein 1 (Homo sapiens) (UniProt Q14145); assay: Induction of keap1-dependent Nrf2 stabilization in human HepG2 cells assessed as prolonged half life of Nrf2 at 5 uM pretreated for 3 hrs followed by coincubation with 5 ug/ml cycloheximide for 24 hrs by Western blot analysis relative to control; how it was run: as §4
[13] = target: T1, Nuclear factor erythroid 2-related factor 2 (Homo sapiens); assay: Activation of Nrf2 in human HepG2 cells assessed as increase in HO-1 expression level at 5 uM in presence of 15 uM PI3K/Akt inhibitor LY294002 for 1 hr prior to compound treatment by Western blot analysis; how it was run: as §1
[14] = target: T1, Nuclear factor erythroid 2-related factor 2 (Homo sapiens); assay: Activation of Nrf2 in human HepG2 cells assessed as increase in cytosolic Nrf2 expression level at 5 uM after 12 hrs by Western blot analysis; how it was run: as §1
[15] = target: c-Jun N-terminal kinase, JNK (Homo sapiens) (UniProt P45983+P53779+P45984); assay: Induction of JNK phosphorylation in human HepG2 cells at 5 uM by Western blot analysis; details: TDE = time-dependent effect; how it was run: as §1
[16] = target: T1, Nuclear factor erythroid 2-related factor 2 (Homo sapiens); assay: as §2, with “uM iron chelator DFO” for “nM Nrf2 inhibitor TRG”; how it was run: as §3
[17] = target: RAC-alpha serine/threonine-protein kinase (Homo sapiens) (UniProt P31749); assay: Induction of Akt phosphorylation in human HepG2 cells at 5 uM by Western blot analysis; details: TDE = time-dependent effect; how it was run: as §1
Sequence of RAC-alpha serine/threonine-protein kinase (Homo sapiens) (P31749 whole entry): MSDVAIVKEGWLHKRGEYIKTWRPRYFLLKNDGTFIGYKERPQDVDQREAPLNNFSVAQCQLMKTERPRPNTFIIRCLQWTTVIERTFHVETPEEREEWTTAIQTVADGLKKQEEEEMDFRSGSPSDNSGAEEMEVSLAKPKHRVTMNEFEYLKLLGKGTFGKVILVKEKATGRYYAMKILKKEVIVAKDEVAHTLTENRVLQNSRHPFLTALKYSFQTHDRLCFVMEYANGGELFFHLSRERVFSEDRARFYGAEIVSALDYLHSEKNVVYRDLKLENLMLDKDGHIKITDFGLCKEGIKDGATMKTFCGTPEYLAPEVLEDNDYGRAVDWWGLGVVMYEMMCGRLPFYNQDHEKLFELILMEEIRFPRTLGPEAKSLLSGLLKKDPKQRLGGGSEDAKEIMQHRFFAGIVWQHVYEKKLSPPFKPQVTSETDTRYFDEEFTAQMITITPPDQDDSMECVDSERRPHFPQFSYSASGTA

[18] = target: T1, Nuclear factor erythroid 2-related factor 2 (Homo sapiens); assay: Activation of Nrf2 in human HepG2 cells assessed as increase in GCLM expression level at 5 uM by Western blot analysis; details: TDE = time-dependent effect; how it was run: as §1
[19] = target: T1, Nuclear factor erythroid 2-related factor 2 (Homo sapiens); assay: Activation of Nrf2 in human HepG2 cells assessed as increase in HO-1 expression level after 24 hrs by Western blot analysis; how it was run: as §1
[20] = target: Keap1/Nrf2 (Homo sapiens) (UniProt Q16236+Q14145); assay: Inhibition of Keap1/Nrf2 interaction in human HepG2 cells assessed as increase in Nrf2 expression level after 3 hrs in presence of DTT for 1 hr prior to compound treatment by Western blot analysis; how it was run: as §1
Sequence of Keap1/Nrf2 (Homo sapiens) (Q14145 whole entry, looked up, one chain of several): as the sequence (Q14145 whole entry) above

[21] = target: Kelch-like ECH-associated protein 1 (Homo sapiens) (UniProt Q14145); assay: Induction of keap1-dependent Nrf2 stabilization in human HepG2 cells assessed as upregulation of total Nrf2 expression at 5 uM by Western blot analysis; details: TDE = time-dependent effect; how it was run: as §1

CC(C)(C(=O)/C=C/c1ccc(O)c(O)c1)C(=O)/C=C/c1ccc(O)c(O)c1
Activity [1]: inactive | Activity [2]: inactive | Activity [3]: Active | Activity [4]: inactive | Activity [5]: inactive | Activity [6]: inactive | Activity [7]: inactive | Activity [8]: Tde | Activity [9]: Active | Activity [10]: inactive | Activity [11]: Dose-dependent effect | fold change (FC) [12]: 2.6 | Activity [13]: inactive | Activity [14]: inactive | Activity [15]: Tde | Activity [16]: inactive | Activity [17]: Tde | Activity [18]: Tde | Activity [19]: Dose-dependent effect | inhibition [20]: inactive | Activity [21]: Tde

Source: ChEMBL document CHEMBL4020714, “Design, synthesis, and evaluation of curcumin derivatives as Nrf2 activators and cytoprotectors against oxidative death” (Eur J Med Chem, 2017)
